The source of these data is ChEMBL document CHEMBL1141292, “Sesquiterpenoids and artificial 19-oxygenated steroids from the formosan soft coral Nephthea erecta” (2007).

≈ marks a conversion by molar mass, not a printed value.

One assay relates to HT-29. Nature of the assay: Cytotoxicity against human HT29 cells by MTT assay. Particulars: read-out: ED50 (the source's name). In kind it is functional. The essentials: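 HT-29 human colon adenocarcinoma cells; viability read by MTT assay, following a previously described procedure.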
The next assay deals with P388. The experiment in a line: Cytotoxicity against mouse P388 cells by MTT assay. Type of assay: functional. Conditions: read-out: ED50 (the source's name). The method in brief:
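P-388 mouse lymphocytic leukemia cells; viability read by MTT assay, following a previously described procedure.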

Regarding `C=C(C)[C@@]1(OO)CC[C@]2(C)[C@H]3CC[C@@H](C)[C@H]3[C@@H]21`, the EC50 stood at 0.5 µg/mL (≈ 2.12 µM) with HT-29 and 0.3 µg/mL (≈ 1.27 µM) with P388.
The matching figures for `C[C@H]1CCC[C@@]2(C)C[C@H]3OO[C@@]12C=C3C(C)(C)O`: > 10 µg/mL and > 10 µg/mL.
As to `C[C@@H]1CC[C@@H](C(C)(C)O)C[C@]2(C)C1=C[C@H]1O[C@H]12` (relative stereo), the EC50 with HT-29 and in the assay with P388 was > 10 µg/mL each time.
For the compound `C=C(C)[C@@]1(O)CC[C@]2(C)[C@H]3CC[C@@H](C)[C@H]3[C@@H]21`, the EC50 in the assay on HT-29 and with P388 was > 10 µg/mL each time.
Turning to `C[C@H]1CCC[C@@]2(C)C[C@H]3OO[C@@]12C=C3C(C)(C)OO`, the EC50 with HT-29 is 0.4 µg/mL (≈ 1.49 µM); in the assay with P388, 0.2 µg/mL (≈ 0.745 µM).
In the case of `C=C(CC[C@@H](C)[C@H]1CC[C@H]2[C@@H]3C=CC4=CC=CC[C@]4(CO)[C@H]3CC[C@]12C)C(C)C`, the EC50 with HT-29 and in the assay with P388 was > 10 µg/mL throughout.
In the case of `C=C(CC[C@@H](C)[C@H]1CC[C@H]2[C@@H]3C=CC4=C[C@@H]5OC[C@@]4(C[C@@H]5O)[C@H]3CC[C@]12C)C(C)C`, the EC50 in the assay with HT-29 and with P388 was > 10 µg/mL throughout.
On to `C=C(C)[C@H]1[C@@H]2[C@H](C)CC[C@@H]2[C@@]2(C)CC[C@@H]12`, for which the EC50 in the assay with HT-29 is 3.2 µg/mL (≈ 15.7 µM); in the assay on P388, 2.8 µg/mL (≈ 13.7 µM).
Turning to `C=C(CC[C@@H](C)[C@H]1CC[C@H]2[C@@H]3C[C@H]4OC[C@@]5(CC[C@H](O)C[C@]45O)[C@H]3CC[C@]12C)C(C)C`, the EC50 with HT-29 and in the assay on P388 was > 10 µg/mL in each case.
